This note sets out measurements from ChEMBL document CHEMBL4184148 (Bioorg Med Chem Lett, 2017).

In one test the target is T1, Aurora kinase C (Homo sapiens, UniProt Q9UQB9).
T1 sequence (Q9UQB9 whole entry): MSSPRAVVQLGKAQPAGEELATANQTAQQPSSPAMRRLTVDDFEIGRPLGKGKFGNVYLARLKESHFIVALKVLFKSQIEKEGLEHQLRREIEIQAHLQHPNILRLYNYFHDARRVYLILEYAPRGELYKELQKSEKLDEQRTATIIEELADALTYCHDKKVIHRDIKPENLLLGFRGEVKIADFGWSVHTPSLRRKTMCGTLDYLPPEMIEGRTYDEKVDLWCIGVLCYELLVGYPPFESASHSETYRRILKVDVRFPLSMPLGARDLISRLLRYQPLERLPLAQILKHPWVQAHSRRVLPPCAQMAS
Briefly: Inhibition of recombinant full length GST-tagged human Aurora C expressed in baculovirus expression system by Z'LYTE assay. In a few lines: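 Biochemical IC50 from a Z'LYTE kinase assay, with ATP at the Km for each kinase. Values are reported with standard error.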

Test [1] addresses Serine/threonine-protein kinase ICK (Homo sapiens) (UniProt Q9UPZ9). Briefly: Binding affinity to wild-type human partial length ICK (M1 to P314 residues) expressed in HEK293 cells at 1 uM by Kinomescan method relative to control. Type of test: cell-based.
For test [2], the target named is Ribosomal protein S6 kinase alpha-2 (Homo sapiens) (UniProt Q15349). The test is described as follows: Binding affinity to wild-type human partial length N-terminal RSK2 kinase domain 1 (M1 to D394 residues) expressed in HEK293 cells at 1 uM by Kinomescan method relative to control. Type of test: cell-based.
Test [3] deals with Glycogen synthase kinase-3 alpha (Homo sapiens) (UniProt P49840). The test is described as follows: Binding affinity to wild-type human full length GSK3A (M1 to S483 residues) expressed in Escherichia coli BL21 at 1 uM by Kinomescan method relative to control. The procedure, abridged:
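Run as one kinome-wide competition binding panel with each compound at a single fixed concentration. Results were plotted as a kinome-wide selectivity map.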

Test [4] concerns the target Insulin receptor-related protein (Homo sapiens) (UniProt P14616). Briefly: Binding affinity to wild-type human partial length INSRR (R950 to E1278 residues) expressed in Escherichia coli BL21 at 1 uM by Kinomescan method relative to control.
The target of test [5] is Receptor-type tyrosine-protein kinase FLT3 (Homo sapiens) (UniProt P36888). Briefly: Binding affinity to wild-type human partial length autoinhibited FLT3 (H564 to Y969 residues) expressed in HEK293 cells at 1 uM by Kinomescan method relative to control. Type of test: cell-based. Details: scale not given: the % may be the effect or the level left.
Test [6] concerns the target Homeodomain-interacting protein kinase 3 (Homo sapiens) (UniProt Q9H422). The test is described as follows: Binding affinity to wild-type human partial length HIPK3 (M153 to N562 residues) expressed in HEK293 cells at 1 uM by Kinomescan method relative to control. Type of test: cell-based.
In test [7] the target is Serine/threonine-protein kinase 38-like (Homo sapiens) (UniProt Q9Y2H1). Briefly: Binding affinity to wild-type human partial length NDR2 (N34 to E447 residues) expressed in Escherichia coli BL21 at 1 uM by Kinomescan method relative to control.
For test [8], the target named is Serine/threonine-protein kinase TAO1 (Homo sapiens) (UniProt Q7L7X3). Briefly: Binding affinity to wild-type human partial length TAOK1 (M1 to A320 residues) expressed in HEK293 cells at 1 uM by Kinomescan method relative to control. Type of test: cell-based.
Test [9] deals with Serine/threonine-protein kinase DCLK1 (Homo sapiens) (UniProt O15075). Briefly: Binding affinity to wild-type human partial length DCAMKL1 (L270 to A662 residues) expressed in HEK293 cells at 1 uM by Kinomescan method relative to control. Type of test: cell-based.
Test [10] relates to Hepatocyte growth factor receptor (Homo sapiens), P08581 [Y1235D]. The test is described as follows: Binding affinity to human partial length MET Y1235D mutant (D1010 to S1367 residues) expressed in Escherichia coli BL21 at 1 uM by Kinomescan method relative to control.
Test [11] addresses Mitogen-activated protein kinase kinase kinase 19 (Homo sapiens) (UniProt Q56UN5). The test is described as follows: Binding affinity to wild-type human partial length YSK4 (T1019 to H1328 residues) expressed in HEK293 cells at 1 uM by Kinomescan method relative to control. Type of test: cell-based.
The target of test [12] is Phosphatidylinositol 4-phosphate 5-kinase type-1 gamma (Homo sapiens) (UniProt O60331). The test is described as follows: Binding affinity to wild-type human partial length PIP5K1C (M1 to T668 residues) expressed in HEK293 cells at 1 uM by Kinomescan method relative to control. Type of test: cell-based.
The target in test [13] is Mitogen-activated protein kinase kinase kinase 6 (Homo sapiens) (UniProt O95382). Briefly: Binding affinity to wild-type human partial length ASK2 (M278 to R972 residues) expressed in HEK293 cells at 1 uM by Kinomescan method relative to control. Type of test: cell-based. In a few lines: (§1)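 Kinome-wide competition binding panel run by an outside provider, with each compound tested at a single concentration. Activity is read against the kinase panel.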

The subject of test [14] is Mast/stem cell growth factor receptor Kit (Homo sapiens), P10721 [A829P]. The test is described as follows: Binding affinity to human partial length KIT A829P mutant (I571 to D952 residues) expressed in HEK293 cells at 1 uM by Kinomescan method relative to control. Type of test: cell-based.
Test [15] has as its target Transient receptor potential cation channel subfamily M member 6 (Homo sapiens) (UniProt Q9BX84). The test is described as follows: Binding affinity to wild-type human partial length TRPM6 (Q1723 to I1998 residues) expressed in HEK293 cells at 1 uM by Kinomescan method relative to control. Type of test: cell-based.
Test [16] has as its system Tyrosine-protein kinase ABL1 (Homo sapiens), P00519 [F317L]. Briefly: Binding affinity to human non-phosphorylated ABL1 F317L mutant (S229 to K512 residues) expressed in HEK293 cells at 1 uM by Kinomescan method relative to control. Type of test: cell-based.
Test [17] relates to Fibroblast growth factor receptor 3 (Homo sapiens), P22607 [G697C]. Briefly: Binding affinity to human partial length FGFR3 G697C mutant (R442 to S771 residues) expressed in Escherichia coli BL21 at 1 uM by Kinomescan method relative to control.
Test [18] concerns the target Epidermal growth factor receptor (Homo sapiens) (UniProt P00533). The test is described as follows: Binding affinity to wild-type human partial length EGFR (R669 to V1011 residues) expressed in Escherichia coli BL21 at 1 uM by Kinomescan method relative to control.
Test [19] addresses Fibroblast growth factor receptor 3 (Homo sapiens) (UniProt P22607). Briefly: Binding affinity to wild-type human partial length FGFR3 (R442 to S771 residues) expressed in Escherichia coli BL21 at 1 uM by Kinomescan method relative to control.
Test [20] concerns the target Tyrosine-protein kinase ZAP-70 (Homo sapiens) (UniProt P43403). Briefly: Binding affinity to wild-type human partial length ZAP70 (D20 to G299 residues) expressed in HEK293 cells at 1 uM by Kinomescan method relative to control. Type of test: cell-based.
Test [21] deals with Aurora kinase A (Homo sapiens) (UniProt O14965). The test is described as follows: Binding affinity to wild-type human partial length AURKA (E122 to K401 residues) expressed in HEK293 cells at 1 uM by Kinomescan method relative to control. Type of test: cell-based. The procedure, abridged:
as §1

SMILES strings stand for the structures.

Sequence of Serine/threonine-protein kinase TAO1 (Homo sapiens) (Q7L7X3 whole entry, the tested form may be a part): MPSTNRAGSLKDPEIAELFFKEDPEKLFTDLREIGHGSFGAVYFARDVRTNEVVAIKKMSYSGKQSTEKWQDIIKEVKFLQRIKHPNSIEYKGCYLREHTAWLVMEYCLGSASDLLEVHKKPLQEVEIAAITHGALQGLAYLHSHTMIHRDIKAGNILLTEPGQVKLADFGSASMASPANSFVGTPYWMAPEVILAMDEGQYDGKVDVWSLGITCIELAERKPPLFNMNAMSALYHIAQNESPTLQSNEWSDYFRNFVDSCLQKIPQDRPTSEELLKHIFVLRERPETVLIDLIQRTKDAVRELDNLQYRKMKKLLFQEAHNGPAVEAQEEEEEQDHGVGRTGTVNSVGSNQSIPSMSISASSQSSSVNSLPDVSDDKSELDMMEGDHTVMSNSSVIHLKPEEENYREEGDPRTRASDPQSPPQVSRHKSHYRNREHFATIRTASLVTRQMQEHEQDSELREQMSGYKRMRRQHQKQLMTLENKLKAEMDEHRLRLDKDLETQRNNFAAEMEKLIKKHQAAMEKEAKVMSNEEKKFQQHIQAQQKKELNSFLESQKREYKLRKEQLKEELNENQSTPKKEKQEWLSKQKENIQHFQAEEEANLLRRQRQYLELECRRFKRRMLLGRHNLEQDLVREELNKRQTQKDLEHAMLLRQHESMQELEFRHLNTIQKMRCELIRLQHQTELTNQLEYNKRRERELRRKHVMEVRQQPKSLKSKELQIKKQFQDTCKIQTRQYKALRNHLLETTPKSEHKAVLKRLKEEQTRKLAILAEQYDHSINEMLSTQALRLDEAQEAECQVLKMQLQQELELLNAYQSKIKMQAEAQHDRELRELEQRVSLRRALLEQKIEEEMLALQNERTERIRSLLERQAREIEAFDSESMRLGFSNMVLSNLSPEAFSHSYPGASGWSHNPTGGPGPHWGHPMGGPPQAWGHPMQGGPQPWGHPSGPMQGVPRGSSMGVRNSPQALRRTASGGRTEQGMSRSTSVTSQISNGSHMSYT
Sequence of Mast/stem cell growth factor receptor Kit (Homo sapiens), P10721 [A829P] (P10721 whole entry A829P, the tested form may be a part): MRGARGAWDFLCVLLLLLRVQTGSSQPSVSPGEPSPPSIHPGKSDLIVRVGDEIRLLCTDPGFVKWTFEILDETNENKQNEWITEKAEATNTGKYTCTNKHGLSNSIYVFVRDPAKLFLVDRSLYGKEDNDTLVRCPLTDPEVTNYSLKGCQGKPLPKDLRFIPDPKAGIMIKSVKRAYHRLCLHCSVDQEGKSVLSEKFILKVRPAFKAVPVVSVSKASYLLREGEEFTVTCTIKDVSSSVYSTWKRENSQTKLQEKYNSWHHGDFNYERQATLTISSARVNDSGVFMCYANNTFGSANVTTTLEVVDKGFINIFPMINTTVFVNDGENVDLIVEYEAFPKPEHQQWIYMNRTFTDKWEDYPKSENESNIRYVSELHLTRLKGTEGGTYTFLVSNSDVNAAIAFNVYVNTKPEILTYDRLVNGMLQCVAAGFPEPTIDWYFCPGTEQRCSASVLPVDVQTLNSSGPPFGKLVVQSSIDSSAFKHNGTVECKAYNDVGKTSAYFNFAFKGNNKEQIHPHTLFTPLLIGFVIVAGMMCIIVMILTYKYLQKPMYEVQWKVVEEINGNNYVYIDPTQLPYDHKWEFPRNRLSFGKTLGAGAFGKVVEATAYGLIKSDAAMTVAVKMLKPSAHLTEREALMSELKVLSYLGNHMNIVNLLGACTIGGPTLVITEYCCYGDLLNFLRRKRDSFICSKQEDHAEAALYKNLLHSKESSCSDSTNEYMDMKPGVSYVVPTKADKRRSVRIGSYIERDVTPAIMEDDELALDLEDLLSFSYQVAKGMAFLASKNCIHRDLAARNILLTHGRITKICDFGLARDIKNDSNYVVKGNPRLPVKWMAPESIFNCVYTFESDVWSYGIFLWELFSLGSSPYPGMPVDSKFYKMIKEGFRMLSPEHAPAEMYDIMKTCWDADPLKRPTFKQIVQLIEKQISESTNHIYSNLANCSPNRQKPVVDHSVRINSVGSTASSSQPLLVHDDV
Sequence of Mitogen-activated protein kinase kinase kinase 19 (Homo sapiens) (Q56UN5 whole entry, the tested form may be a part): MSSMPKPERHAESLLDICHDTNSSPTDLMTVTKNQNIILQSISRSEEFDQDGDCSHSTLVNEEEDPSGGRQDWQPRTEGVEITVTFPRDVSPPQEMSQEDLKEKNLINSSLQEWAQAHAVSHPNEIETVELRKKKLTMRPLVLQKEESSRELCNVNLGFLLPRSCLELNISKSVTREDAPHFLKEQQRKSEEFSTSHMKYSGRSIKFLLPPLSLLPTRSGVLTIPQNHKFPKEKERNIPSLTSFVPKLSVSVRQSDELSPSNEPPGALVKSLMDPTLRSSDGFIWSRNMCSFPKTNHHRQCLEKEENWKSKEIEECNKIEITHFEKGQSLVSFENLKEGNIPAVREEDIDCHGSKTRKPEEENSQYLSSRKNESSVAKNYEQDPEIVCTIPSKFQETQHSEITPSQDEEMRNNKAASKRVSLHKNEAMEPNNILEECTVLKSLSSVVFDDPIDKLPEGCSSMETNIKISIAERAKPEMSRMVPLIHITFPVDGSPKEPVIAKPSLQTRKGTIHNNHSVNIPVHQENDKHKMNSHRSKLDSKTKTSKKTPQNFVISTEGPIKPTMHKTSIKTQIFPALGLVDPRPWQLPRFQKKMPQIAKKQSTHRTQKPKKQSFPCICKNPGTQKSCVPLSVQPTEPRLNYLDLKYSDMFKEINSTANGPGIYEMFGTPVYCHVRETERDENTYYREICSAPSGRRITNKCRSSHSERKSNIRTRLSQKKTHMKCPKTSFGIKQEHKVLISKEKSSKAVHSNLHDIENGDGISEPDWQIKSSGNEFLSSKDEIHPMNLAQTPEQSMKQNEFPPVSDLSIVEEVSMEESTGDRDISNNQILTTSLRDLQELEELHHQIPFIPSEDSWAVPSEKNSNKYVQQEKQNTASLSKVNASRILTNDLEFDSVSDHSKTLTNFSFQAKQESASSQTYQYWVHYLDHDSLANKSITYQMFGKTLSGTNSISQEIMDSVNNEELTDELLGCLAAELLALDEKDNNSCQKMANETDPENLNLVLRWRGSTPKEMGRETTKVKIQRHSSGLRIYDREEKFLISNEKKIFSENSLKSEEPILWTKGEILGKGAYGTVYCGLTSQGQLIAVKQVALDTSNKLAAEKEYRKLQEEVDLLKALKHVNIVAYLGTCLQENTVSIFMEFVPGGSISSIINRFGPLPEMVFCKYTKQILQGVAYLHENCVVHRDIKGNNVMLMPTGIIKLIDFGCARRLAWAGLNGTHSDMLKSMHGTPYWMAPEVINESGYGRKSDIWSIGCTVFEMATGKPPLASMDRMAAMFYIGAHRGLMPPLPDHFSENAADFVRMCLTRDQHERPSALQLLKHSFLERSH
Sequence of Ribosomal protein S6 kinase alpha-2 (Homo sapiens) (Q15349 whole entry, the tested form may be a part): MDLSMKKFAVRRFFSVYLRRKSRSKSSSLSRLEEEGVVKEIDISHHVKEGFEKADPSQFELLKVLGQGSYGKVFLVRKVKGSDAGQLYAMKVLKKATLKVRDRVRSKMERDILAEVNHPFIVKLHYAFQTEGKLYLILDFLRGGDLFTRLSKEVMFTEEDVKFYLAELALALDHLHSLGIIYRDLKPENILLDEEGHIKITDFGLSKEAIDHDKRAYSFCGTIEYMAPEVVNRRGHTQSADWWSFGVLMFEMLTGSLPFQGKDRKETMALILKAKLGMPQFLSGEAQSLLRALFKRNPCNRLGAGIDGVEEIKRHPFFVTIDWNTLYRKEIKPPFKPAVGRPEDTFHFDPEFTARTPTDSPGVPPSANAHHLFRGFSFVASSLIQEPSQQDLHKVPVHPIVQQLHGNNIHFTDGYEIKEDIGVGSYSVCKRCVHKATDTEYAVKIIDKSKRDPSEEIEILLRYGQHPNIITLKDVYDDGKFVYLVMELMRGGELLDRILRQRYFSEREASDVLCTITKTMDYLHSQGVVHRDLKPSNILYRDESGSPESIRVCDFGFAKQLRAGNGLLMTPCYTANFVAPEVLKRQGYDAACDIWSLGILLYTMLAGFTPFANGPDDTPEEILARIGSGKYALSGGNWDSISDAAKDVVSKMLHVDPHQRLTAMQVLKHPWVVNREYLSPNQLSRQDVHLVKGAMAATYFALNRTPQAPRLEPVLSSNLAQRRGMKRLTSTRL
Sequence of Glycogen synthase kinase-3 alpha (Homo sapiens) (P49840 2-483 limits assumed): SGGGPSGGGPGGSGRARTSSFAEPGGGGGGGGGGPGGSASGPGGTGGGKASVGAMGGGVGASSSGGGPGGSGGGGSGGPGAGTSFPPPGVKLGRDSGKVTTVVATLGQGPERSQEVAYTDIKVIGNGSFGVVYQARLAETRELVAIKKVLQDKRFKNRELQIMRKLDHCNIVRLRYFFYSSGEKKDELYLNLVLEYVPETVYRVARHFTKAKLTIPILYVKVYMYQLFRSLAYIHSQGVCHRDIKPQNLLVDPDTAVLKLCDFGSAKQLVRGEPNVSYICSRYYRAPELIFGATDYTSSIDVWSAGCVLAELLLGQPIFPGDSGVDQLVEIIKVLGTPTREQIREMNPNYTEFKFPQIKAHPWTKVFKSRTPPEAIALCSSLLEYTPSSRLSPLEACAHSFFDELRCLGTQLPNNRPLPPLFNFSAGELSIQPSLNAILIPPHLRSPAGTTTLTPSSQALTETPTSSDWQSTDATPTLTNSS
Sequence of Aurora kinase A (Homo sapiens) (O14965 whole entry, the tested form may be a part): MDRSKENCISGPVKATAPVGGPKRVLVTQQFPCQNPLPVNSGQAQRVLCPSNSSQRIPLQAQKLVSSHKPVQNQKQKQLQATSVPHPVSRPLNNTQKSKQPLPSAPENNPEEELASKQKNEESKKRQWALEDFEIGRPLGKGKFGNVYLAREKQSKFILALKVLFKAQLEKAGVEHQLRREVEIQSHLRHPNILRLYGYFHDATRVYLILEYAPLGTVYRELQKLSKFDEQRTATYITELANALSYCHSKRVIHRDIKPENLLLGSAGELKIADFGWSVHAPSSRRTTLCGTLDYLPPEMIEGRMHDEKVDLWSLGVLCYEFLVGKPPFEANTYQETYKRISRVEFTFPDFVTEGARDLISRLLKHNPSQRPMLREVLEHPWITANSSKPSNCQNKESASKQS

Usually IC50 stands for the concentration that gives 50% inhibition. Consider `CCC(=O)Nc1ccc(C(=O)Nc2ccc(Nc3ncc4c(n3)N(C)c3ccc(C)cc3C(=O)N4C)cc2)cc1`, for which the IC50 at Aurora kinase C turned out to be 53 nM. Further, the Activity in test [1] was 97%; in test [2] it was 66%; in test [3] it was 100%; in [4], 100%; in test [5], 85%; in test [6], 67%. The Activity turned out to be 79% in test [7]; 89% in test [8]; 72% in test [9]; 91% in [10]; 77% in test [11]; 88% in [12]. Further, the Activity came out at 89% in [13]; 54% in test [14]; 100% in test [15]; 72% in test [16]; 95% in [17]; 69% in test [18]. Moreover, the figures for the Activity in [19], in test [20] and in test [21] were 89%, 95% and 0.45%, respectively.
Turning to `C=CC(=O)Nc1ccc(C(=O)Nc2ccc(Nc3ncc4c(n3)N(C)c3ccc(C)cc3C(=O)N4C)cc2)cc1`, the IC50 on Aurora kinase C was 63 nM. Further, the Activity in test [1] was 86%; in test [2], 82%; in test [3], 100%; in test [4] it was 100%; in [5] it was 84%; in test [6], 95%. Also, the Activity turned out to be 97% in test [7]; 92% in [8]; 78% in test [9]; 87% in test [10]; 72% in [11]; 98% in test [12]. Also, the Activity in test [13] came to 83%; in test [14] it was 99%; in test [15], 96%; in [16], 90%; in test [17], 93%; in [18], 83%. The results for the Activity in test [19], in [20] and in test [21] were 73%, 97% and 0%, respectively.
